Screening data deposited in PubChem by several laboratories.
An excerpt weighted towards active compounds, which were near 3.1% of everything screened.
UBC9 SUMO inh: SUMOylation inhibition | P63279 | HTRF SUMOylation assay, SAE1/SAE2 + UBC9, in vitro | inhibition, % at 35 µM | 0.36% of 290,000 active | AID 2006; in the data active means inhibition above about 50%, passing the limit was not always enough
Target sequence (P63279 whole entry, looked up): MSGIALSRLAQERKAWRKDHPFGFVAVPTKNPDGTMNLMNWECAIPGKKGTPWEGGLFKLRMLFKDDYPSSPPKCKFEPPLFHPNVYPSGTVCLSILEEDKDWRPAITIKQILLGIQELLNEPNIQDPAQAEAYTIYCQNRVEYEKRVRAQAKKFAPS
HCV NS3 hel inh: HCV NS3 helicase inhibition; NS3 helicase DNA unwinding, Cy5 molecular beacon fluorescence; inhibition, % at 10.9 µM; 0.56% of 290,000 active; AID 1800;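 active means inhibition above the mean of all tested compounds plus 3 SD, set per campaign, cut at about 35% in these data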;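 further: 0% = DMSO wells and 100% = thioflavine S control wells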
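test system = hepatitis C virus NS3 helicase domain fragment enzyme | reagent = annealed dual-labelled DNA beacon duplex, ATP-started | times = 1 h at 25 °C | detection = Cy5 fluorescence, 0 and 60 min reads | read-out basis = percent inhibition from t60/t0 fluorescence ratio | control set = DMSO and thioflavine S | replication = one well per compound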
PHOSPHO1 block: PHOSPHO1 (human) inhibition; inhibition, % at 13.3 µM; recombinant PHOSPHO1, absorbance phosphatase assay; 1.1% of 290,000 active; AID 1565; in the data active means inhibition above about 60%
Target sequence (Q8TCT1 whole entry, looked up): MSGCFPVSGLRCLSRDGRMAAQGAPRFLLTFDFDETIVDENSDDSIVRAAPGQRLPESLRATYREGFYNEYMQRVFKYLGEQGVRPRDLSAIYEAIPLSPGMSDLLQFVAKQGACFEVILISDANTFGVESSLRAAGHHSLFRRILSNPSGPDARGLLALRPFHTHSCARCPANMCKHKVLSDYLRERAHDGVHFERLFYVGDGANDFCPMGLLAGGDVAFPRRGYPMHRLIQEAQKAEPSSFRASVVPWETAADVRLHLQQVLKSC
IMP-1 inhibitor: blocks Pseudomonas aeruginosa IMP-1 metallo-beta-lactamase | AID 1556 | inhibition, % at 5.6 µM | purified IMP-1, nitrocefin hydrolysis, epi-absorbance fluorescence | 0.45% of 290,000 active;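 active means inhibition above the mean plus 3 SD of all compounds in the same screening run, cut at about 4.5% in these data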;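 further: 0% = IMP-1 with DMSO and 100% = DMSO wells lacking enzyme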
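Assay system: purified IMP-1; Quantity: IMP-1 0.2 nM before substrate addition; Medium: HEPES buffer pH 7.1 with ZnSO4 and Brij 35; Incubation: 15 min enzyme–compound preincubation, then 25 min nitrocefin reaction, 25 °C; Signal: fluorescence quenching readout, ex 480/em 530 nm; Controls: DMSO with and without IMP-1; Repeats: singlicate testing.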
VIM-2 inhibitor: blocks Pseudomonas aeruginosa VIM-2 metallo-beta-lactamase; purified VIM-2, nitrocefin hydrolysis, epi-absorbance fluorescence; inhibition, % at 5.6 µM; 0.89% of 290,000 active; AID 1527;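 active means inhibition above the mean of all tested compounds plus 3 SD, cutoff set per screening run, cut at about 7.5% in these data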;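 further: red hydrolysis product quenches plate fluorescence so inhibitors raise well fluorescence; 0% = enzyme with DMSO and 100% = DMSO without enzyme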
core dimer inh: HCV core protein dimerization inhibition; 0.33% of 300,000 active; AID 1899; inhibition, % at 5 µM; TR-FRET GST/Flag-core106 dimerization, 1536-well;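 active means inhibition above the mean of all tested compounds plus 3 SD, set per screening campaign, cut at about 45% in these data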
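Assay system – GST-tagged and Flag-tagged HCV core protein residues 1-106 · Quantity – core106 proteins, GST 13.5 nM and Flag 17 nM · Benchmarks – unlabelled core106 and no-GST-core106 wells · Read-out basis – percent inhibition of core106 dimerization signal · Detection – time-resolved FRET, ex 340 nm, em 617 and 671 nm · Schedule – 4 h at 22.5 °C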
The depositor's hits bear a star; x = no result given.

SMILES	UBC9 SUMO inh	HCV NS3 hel inh	PHOSPHO1 block	IMP-1 inhibitor	VIM-2 inhibitor	core dimer inh
O=C(N/N=C/c1c(O)n(Cc2ccc(F)cc2)c(=O)[nH]c1=O)c1ccccc1	-43	-4	-10	-3	-5	-1
O=C(O)CCC(=O)NCCC1=c2ccccc2=N/C1=C\c1c(O)n(Cc2ccc(F)cc2)c(=S)[nH]c1=O	19	-16	97*	-3	-3	11
COc1ccc(CC2C(=O)NC(=O)N(c3ccccc3)C2=O)c(OC)c1 (configuration not stated)	9	1	24	-3	-3	-1
CN1CCCN(C(=O)COc2ccccc2Br)CC1	-4	-1	32	0	-3	-3
CCC[N+]12CCC(CC1)C(C(O)(c1ccccc1)c1ccccc1)C2 (configuration not stated)	13	3	36	-3	-2	-4
COc1ccc(Cn2c(N)c(C(=O)NCc3ccco3)c3nc4ccccc4nc32)cc1OC	100*	19	18	2	5	30
CCn1nc(-c2ccccc2)nc2c(=O)n(C)c(=O)nc1-2	104*	-3	9	-1	1	48*
CCOC(=O)c1c(NS(=O)(=O)c2ccccc2)n(CCCOC)c2nc3ccccc3nc12	100*	8	-32	0	-1	7
CCOC(=O)c1c(/N=C/c2c(O)n(-c3ccccc3F)c(=S)[nH]c2=O)sc2c1CCCC2	-6	-1	94*	-1	-1	14
C/C=C1/CC(C)C(C)(O)C(=O)OCC2CCN3CCC(OC1=O)C23 (configuration not stated)	7	-3	-6	-3	-4	-3
CCCCCn1c(NC(=O)c2ccco2)c(C(=O)OCC)c2nc3ccccc3nc21	101*	18	-15	-3	-1	20
COc1ccc(CCNCc2c(OC)ccc3ccccc23)cc1	14	-30	5	-2	-1	-2
CC1(C)C(c2ccccc2)=NC(c2cccnc2)N1O (configuration not stated)	8	0	15	-3	-1	0
CCCCNC(=O)c1c(N)n(CCCOC)c2nc3ccccc3nc12	99*	9	-1	-4	-2	4
CCc1ccc(N2C(=O)NC(=O)C(Cc3ccc(OC)cc3OC)C2=O)cc1 (configuration not stated)	11	-3	95*	-4	-2	-2
COCCCn1c(N)c(C(=O)OCCOC)c2nc3ccccc3nc21	80	8	-12	0	2	1
C=C1C(=O)O[C@@H]2C[C@@H](C)[C@@H]3C=CC(=O)[C@@]3(C)[C@@H](OC(=O)CC(=O)O[C@H]3[C@@H]4C(=C)C(=O)O[C@@H]4C[C@@H](C)[C@@H]4C=CC(=O)[C@]43C)[C@H]12	54*	x	31	x	x	21
COCCCNC(=O)c1c(N)n(Cc2ccco2)c2nc3ccccc3nc12	39	13	11	-1	-1	4
C[n+]1c2ccccc2nc2ccc(NCCO)cc21	-9	21	16	-5	7	-102
COc1ccc(-c2nc3ccccc3c(=O)n2-c2ccc(OC)cc2)cc1	7	-1	45	-3	-4	1
O=S(=O)(NC1CN2CCC1CC2)c1ccc(Cl)cc1 (configuration not stated)	13	10	6	-5	-3	8
CCOC(=O)c1c(/N=C/c2c(O)n(-c3ccc(F)cc3)c(=S)[nH]c2=O)sc2c1CCCC2	12	2	3	0	-1	1
O=C1NCCN2CCCC12 (configuration not stated)	26	6	-4	-3	-6	-1
O=C(NC1CN2CCC1CC2)c1cc(Cl)c([N+](=O)[O-])c2nc[nH]c12 (configuration not stated)	19	-8	-5	-2	10*	-4
C[C@]12CC[C@@H]3c4ccc(O)c(O)c4CC[C@H]3[C@@H]1CC[C@@H]2O	1	10	36	14*	1	5
SMILES	UBC9 SUMO inh	HCV NS3 hel inh	PHOSPHO1 block	IMP-1 inhibitor	VIM-2 inhibitor	core dimer inh
C[N+]12CCC(CC1)C(C(O)(c1ccccc1)c1cccs1)C2 (configuration not stated)	-3	13	-10	12*	-2	-6
CN1C(=O)/C(=C/c2ccc(Cl)s2)C(=O)NC1=S	5	26	-36	9.7*	2	-4
COCCNC(=O)c1c(N)n(CCC(C)C)c2nc3ccccc3nc12	100	10	-2	-2	-1	-1
COc1ccc(CN2C(=O)NC(=O)/C(=C/c3ccc([N+](=O)[O-])o3)C2=O)cc1	22	7	-1	-2	-1	x
COCCNC(=O)c1c(NC(=O)c2ccc(Br)o2)n(Cc2ccccc2)c2nc3ccccc3nc12	99*	10	-15	0	0	19
CCOC(=O)c1c(N)n(CCCOC(=O)c2ccco2)c2nc3ccccc3nc12	36	1	-8	-1	0	-5
O=P(O)(O)Cc1c(Cl)cccc1Cl	12	-17	-3	0	12*	-3
Cc1cc(/C=C2\C(=O)NC(=O)N(c3ccc(Cl)cc3)C2=O)c(C)n1-c1sc2c(c1C#N)CCCC2	26	28	4	5.3*	1	47*
C[C@]12CCC(=O)C[C@H]1CC[C@@H]1[C@@H]2CC[C@]2(C)[C@@H](O)CC[C@@H]12	x	x	x	x	x	-4
CCC(=NCc1ccc(F)cc1)c1c(O)n(C)c(=O)n(C)c1=O	-5	1	13	0	-2	1
OCCOCCO	x	x	x	x	x	2
CN1CCC2(O)OCCCC2C1 (configuration not stated)	4	16	43	-4	-4	-10
COCCCNC(=O)c1c(NC(=O)c2ccco2)n(Cc2ccccc2)c2nc3ccccc3nc12	98*	18	23	0	3	10
CCOP(=O)(OCC)C(O)c1ccc(N(C)C)cc1 (configuration not stated)	17	-7	15	-1	-2	-9
O=C1NC(=O)C(CCc2ccncc2)(c2ccccc2)C(=O)N1	21	4	-4	6.1*	-5	8
CNc1ccc2nc3ccccc3[n+](C)c2c1	-21	18	24	-8	8.0*	-112
C[C@]12N[C@H](Cc3ccccc31)c1ccccc12	x	x	x	x	x	6
CCOC(=O)c1c(-n2c(C)cc(/C=C3\C(=O)NC(=O)N(C)C3=O)c2C)sc2c1CCCC2	14	6	-9	-4	-3	24
CC(C)N1OC2CC1c1nc3ccccc3n1C2 (configuration not stated)	3	x	0	x	x	-12
NP(=O)(Oc1ccc(Cl)cc1)Oc1ccc(Cl)cc1	-10	5	-3	7.7*	-3	-5
